# Laboratory results reported in ChEMBL document CHEMBL2176895, “Bacterial reduction as means for colonic drug delivery: can other chemical groups provide an alternative to the azo bond?” (J Med Chem, 2012).
# Assay: Drug metabolism in Sprague-Dawley rat cecal contents assessed as colonic bacteria-mediated rate for final reduction product formation relative to sulfasalazine reduction rate
# Type: ADME
# Settings: not given; call rule not given here
# How it was run: (§1)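 The reduction was followed by reversed-phase HPLC with photodiode-array detection on a C18 column at 30 °C and 1 mL/min. Elution used a gradient of methanol against 50 mM potassium phosphate buffer, pH 6.8, containing 0.1% tetrabutylammonium hydroxide.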
row,Ratio,SMILES
1,0.724,CN(C)c1ccc([N+](=O)[O-])cc1C(=O)O
2,0.45,O=C(O)c1cc([N+](=O)[O-])ccc1O
3,0.603,Cc1ccc([N+](=O)[O-])cc1C(=O)O
4,1.013,O=C(O)c1cc([N+](=O)[O-])ccc1Cl
5,0.113,O=C(O)c1ccc([N+](=O)[O-])cc1C(=O)O
6,0.128,O=C(O)c1cc(C(=O)O)cc([N+](=O)[O-])c1
7,1.222,O=C(O)c1cc([N+](=O)[O-])cc(C(F)(F)F)c1
8,0.759,O=C(O)c1cccc([N+](=O)[O-])c1

# Assay: Drug metabolism in Sprague-Dawley rat cecal contents assessed as accumulation of colonic bacteria-mediated final reduction product level at 2 mM
# Type: ADME
# Settings: 2000 µM
# How it was run: as §1
row,Drug metabolism,SMILES
1,Active,O=C(O)c1cc([N+](=O)[O-])ccc1O
2,Active,O=C(O)c1cc(SSc2ccc(O)c(C(=O)O)c2)ccc1O
3,Active,O=C(O)c1cc(/N=N/c2ccc(O)c(C(=O)O)c2)ccc1O [OLSALAZINE]
